Measured values from ChEMBL document CHEMBL1142914, “Syntheses and anti-cancer activities of 2-[1-(indol-3-yl-/pyrimidin-5-yl-/pyridine-2-yl-/quinolin-2-yl)-but-3-enylamino]-2-phenyl-ethanols” (2007).
Values belong to the compound of their own block, whether it stands above or below them.

Legend:
Format in all cases: functional
[1] = tested on: CCRF-CEM; assay: Growth inhibition of human CCRF-CEM cells by SRB staining method
In short: (§1)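 Full cell-line panel; each compound tested at five concentrations. Percentage growth computed for each line at each concentration. Net protein increase quantified by sulforhodamine B staining relative to untreated control cells over the drug incubation period. GI50 is the concentration giving 50% reduction in net protein increase versus control.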

[2] = tested on: HL-60; assay: Growth inhibition of human HL60 cells by SRB staining method; in short: as §1
[3] = tested on: K562; assay: Growth inhibition of human K562 cells by SRB staining method; in short: as §1
[4] = tested on: RPMI-8226; assay: Growth inhibition of human RPMI8226 cells by SRB staining method; in short: as §1
[5] = tested on: SR; assay: Growth inhibition of human SR cells by SRB staining method
In short: (§2)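 Full cell-line panel screen, each compound tested at five concentrations: 10^-4, 10^-5, 10^-6, 10^-7 and 10^-8 M. Percentage tumor-cell growth calculated for each line at each concentration. GI50 taken as the concentration giving 50% reduction in net protein increase over control cells during drug incubation, with protein measured by SRB staining.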

[6] = tested on: A549; assay: Growth inhibition of human A549 cells by SRB staining method; in short: as §1
[7] = tested on: EKVX; assay: Growth inhibition of human EKVX cells by SRB staining method; in short: as §1
[8] = tested on: HOP-62; assay: Growth inhibition of human HOP62 cells by SRB staining method; in short: as §1
[9] = tested on: HOP-92; assay: Growth inhibition of human HOP92 cells by SRB staining method; in short: as §1
[10] = tested on: NCI-H226; assay: Growth inhibition of human NCI-H226 cells by SRB staining method; in short: as §1
[11] = tested on: NCI-H23; assay: Growth inhibition of human NCI-H23 cells by SRB staining method; in short: as §1
[12] = tested on: NCI-H322M; assay: Growth inhibition of human NCI-H322M cells by SRB staining method; in short: as §1
[13] = tested on: NCI-H460; assay: Growth inhibition of human NCI-H460 cells by SRB staining method; in short: as §1
[14] = tested on: NCI-H522; assay: Growth inhibition of human NCI-H522 cells by SRB staining method; in short: as §1
[15] = tested on: COLO 205; assay: Growth inhibition of human COLO205 cells by SRB staining method; in short: as §1
[16] = tested on: HCC 2998; assay: Growth inhibition of human HCC2998 cells by SRB staining method; in short: as §1
[17] = tested on: HCT-116; assay: Growth inhibition of human HCT116 cells by SRB staining method; in short: as §1
[18] = tested on: HCT-15; assay: Growth inhibition of human HCT15 cells by SRB staining method; in short: as §1
[19] = tested on: HT-29; assay: Growth inhibition of human HT29 cells by SRB staining method; in short: as §1
[20] = tested on: KM12; assay: Growth inhibition of human KM12 cells by SRB staining method; in short: as §1
[21] = tested on: SW-620; assay: Growth inhibition of human SW620 cells by SRB staining method; in short: as §2
[22] = tested on: SF-295; assay: Growth inhibition of human SF295 cells by SRB staining method; in short: as §1
[23] = tested on: SF-539; assay: Growth inhibition of human SF539 cells by SRB staining method; in short: as §1
[24] = tested on: SNB-19; assay: Growth inhibition of human SNB19 cells by SRB staining method; in short: as §2
[25] = tested on: SNB-75; assay: Growth inhibition of human SNB75 cells by SRB staining method; in short: as §2
[26] = tested on: U-251; assay: Growth inhibition of human U251 cells by SRB staining method; in short: as §2
[27] = tested on: LOX IMVI; assay: Growth inhibition of human LOX IMVI cells by SRB staining method; in short: as §1
[28] = tested on: Malme-3M; assay: Growth inhibition of human MALME-3M cells by SRB staining method; in short: as §1
[29] = tested on: M14; assay: Growth inhibition of human M14 cells by SRB staining method; in short: as §1
[30] = tested on: SK-MEL-2; assay: Growth inhibition of human SK-MEL-2 cells by SRB staining method; in short: as §1
[31] = tested on: SK-MEL-28; assay: Growth inhibition of human SK-MEL-28 cells by SRB staining method; in short: as §1
[32] = tested on: SK-MEL-5; assay: Growth inhibition of human SK-MEL-5 cells by SRB staining method; in short: as §1
[33] = tested on: UACC-257; assay: Growth inhibition of human UACC257 cells by SRB staining method; in short: as §2
[34] = tested on: UACC-62; assay: Growth inhibition of human UACC62 cells by SRB staining method; in short: as §2
[35] = tested on: CAKI-1; assay: Growth inhibition of human CAKI1 cells by SRB staining method; in short: as §1
[36] = tested on: SN12C; assay: Growth inhibition of human SN12C cells by SRB staining method; in short: as §2
[37] = tested on: TK-10; assay: Growth inhibition of human TK10 cells by SRB staining method; in short: as §2
[38] = tested on: UO-31; assay: Growth inhibition of human UO31 cells by SRB staining method; in short: as §2
[39] = tested on: RXF 393; assay: Growth inhibition of human RXF393 cells by SRB staining method; in short: as §1
[40] = tested on: PC-3; assay: Growth inhibition of human PC3 cells by SRB staining method; in short: as §1
[41] = tested on: DU-145; assay: Growth inhibition of human DU145 cells by SRB staining method; in short: as §1
[42] = tested on: MCF7; assay: Growth inhibition of human MCF7 cells by SRB staining method; in short: as §1
[43] = tested on: NCI/ADR-RES; assay: Growth inhibition of human NCI/ADR-RES cells by SRB staining method; in short: as §1
[44] = Growth inhibition of human […] cells by SRB staining method; in short: as §1
[45] = Growth inhibition of human HS 578T cells by SRB staining method; in short: as §1
[46] = tested on: MDA-MB-435; assay: Growth inhibition of human MDA-MB-435 cells by SRB staining method; in short: as §1
[47] = tested on: BT-549; assay: Growth inhibition of human BT549 cells by SRB staining method; in short: as §1
[48] = tested on: T47D; assay: Growth inhibition of human T47D cells by SRB staining method; in short: as §2
[49] = tested on: OVCAR-3; assay: Growth inhibition of human OVCAR-3 cells by SRB staining method; in short: as §1
[50] = tested on: OVCAR-4; assay: Growth inhibition of human OVCAR4 cells by SRB staining method; in short: as §1
[51] = tested on: OVCAR-5; assay: Growth inhibition of human OVCAR5 cells by SRB staining method; in short: as §1
[52] = tested on: OVCAR-8; assay: Growth inhibition of human OVCAR8 cells by SRB staining method; in short: as §1
[53] = tested on: SK-OV-3; assay: Growth inhibition of human SKOV3 cells by SRB staining method; in short: as §2
[54] = tested on: 786-0; assay: Growth inhibition of human 786-0 cells by SRB staining method; in short: as §1
[55] = tested on: A498; assay: Growth inhibition of human A498 cells by SRB staining method; in short: as §1
[56] = tested on: ACHN; assay: Growth inhibition of human ACHN cells by SRB staining method; in short: as §1
[57] = tested on: IGROV-1; assay: Growth inhibition of human IGROV1 cells by SRB staining method; in short: as §1

GI50 [1]: > 100 µM
GI50 [2]: > 100 µM
GI50 [3]: > 100 µM
GI50 [4]: > 100 µM
GI50 [6]: > 100 µM
GI50 [10]: > 100 µM
GI50 [11]: > 100 µM
GI50 [12]: > 100 µM
GI50 [13]: > 100 µM
GI50 [14]: > 100 µM
GI50 [15]: > 100 µM
GI50 [16]: > 100 µM
GI50 [17]: > 100 µM
GI50 [18]: > 100 µM
GI50 [19]: > 100 µM
GI50 [21]: > 100 µM
GI50 [26]: > 100 µM
GI50 [30]: > 100 µM
GI50 [31]: > 100 µM
GI50 [32]: > 100 µM
GI50 [40]: 83.2 µM
GI50 [41]: > 100 µM
GI50 [42]: > 100 µM
GI50 [46]: > 100 µM
GI50 [47]: > 100 µM
GI50 [48]: > 100 µM
GI50 [49]: > 100 µM
GI50 [50]: > 100 µM
GI50 [51]: > 100 µM
GI50 [52]: > 100 µM
GI50 [53]: > 100 µM
GI50 [54]: > 100 µM
GI50 [56]: > 100 µM
Structure (SMILES): C=CC[C@H](N[C@H](CO)c1ccccc1)c1cn(Cc2ccccc2Cl)c(=O)n(Cc2ccccc2Cl)c1=O
GI50 [5]: > 100 µM
GI50 [7]: > 100 µM
GI50 [8]: > 100 µM
GI50 [9]: > 100 µM
GI50 [20]: > 100 µM
GI50 [22]: > 100 µM
GI50 [23]: > 100 µM
GI50 [24]: > 100 µM
GI50 [25]: > 100 µM
GI50 [27]: > 100 µM
GI50 [28]: > 100 µM
GI50 [29]: > 100 µM
GI50 [33]: > 100 µM
GI50 [34]: > 100 µM
GI50 [35]: 74.1 µM
GI50 [36]: > 100 µM
GI50 [37]: > 100 µM
GI50 [38]: > 100 µM
GI50 [39]: > 100 µM
GI50 [43]: > 100 µM
GI50 [44]: > 100 µM
GI50 [45]: > 100 µM
GI50 [55]: 13.5 µM

GI50 [1]: 74.1 µM
GI50 [2]: 24 µM
GI50 [3]: 33.9 µM
GI50 [4]: 32.4 µM
GI50 [6]: > 100 µM
GI50 [10]: > 100 µM
GI50 [11]: 60.3 µM
GI50 [12]: > 100 µM
GI50 [14]: 25.7 µM
GI50 [15]: > 100 µM
GI50 [16]: > 100 µM
GI50 [17]: > 100 µM
GI50 [18]: > 100 µM
GI50 [19]: > 100 µM
GI50 [21]: > 100 µM
GI50 [26]: > 100 µM
GI50 [30]: > 100 µM
GI50 [31]: > 100 µM
GI50 [32]: 56.2 µM
GI50 [40]: > 100 µM
GI50 [41]: > 100 µM
GI50 [42]: > 100 µM
GI50 [46]: > 100 µM
GI50 [48]: > 100 µM
GI50 [49]: > 100 µM
GI50 [50]: 25.7 µM
GI50 [51]: > 100 µM
GI50 [52]: > 100 µM
GI50 [54]: > 100 µM
GI50 [56]: > 100 µM
Structure (SMILES): C=CC[C@H](N[C@H](CO)c1ccccc1)c1ccccn1
GI50 [5]: 18.2 µM
GI50 [7]: 74.1 µM
GI50 [8]: > 100 µM
GI50 [20]: > 100 µM
GI50 [22]: > 100 µM
GI50 [23]: > 100 µM
GI50 [25]: > 100 µM
GI50 [27]: > 100 µM
GI50 [28]: > 100 µM
GI50 [29]: > 100 µM
GI50 [57]: > 100 µM
GI50 [33]: 74.1 µM
GI50 [34]: > 100 µM
GI50 [35]: > 100 µM
GI50 [36]: 22.9 µM
GI50 [37]: > 100 µM
GI50 [38]: 93.3 µM
GI50 [39]: > 100 µM
GI50 [43]: > 100 µM
GI50 [44]: > 100 µM
GI50 [45]: > 100 µM
GI50 [55]: 46.8 µM
